High-throughput results deposited in PubChem by several laboratories.
Rows were chosen to be rich in hits. Some 3% of all compounds tested hit in one or more screens of this group.
MEKK2 WT-MEK5 – raises or lowers MEK5 binding to wildtype human MEKK2 PB1 domain | binding response (% of control), % at 10 µM | Q9Y2U5 | bead flow cytometry, Alexa488-MEK5 binding to MEKK2 WT; actives lie on both sides | 1.1% of 290,000 active; in the data active means binding response below about 67% or above about 130%
UBC13 inh – human UBC13 polyubiquitination inhibition. P61088. UBC13 polyubiquitin chain formation, TR-FRET. inhibition, % at 20 µM. 0.47% of 330,000 active; in the data active means inhibition above about 45%, passing the limit was not always enough
Target sequence (P61088 whole entry, looked up): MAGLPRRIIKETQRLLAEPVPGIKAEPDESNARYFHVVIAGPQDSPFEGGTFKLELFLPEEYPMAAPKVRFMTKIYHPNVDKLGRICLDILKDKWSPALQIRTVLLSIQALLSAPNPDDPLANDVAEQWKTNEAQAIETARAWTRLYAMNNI
UCH37 DUB inh – inhibitors of human deubiquitinating enzyme UCH37. purified proteasome/UCH37, Ub-AMC cleavage fluorescence. inhibition, % (test concentration not listed). 0.33% of 330,000 active;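 active means mean inhibition over replicate wells above about 20%, limit read from the data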;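 further: 0% = compound-free wells with enzyme and 100% = wells lacking proteasome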
Target sequence (Q9Y5K5 whole entry, looked up): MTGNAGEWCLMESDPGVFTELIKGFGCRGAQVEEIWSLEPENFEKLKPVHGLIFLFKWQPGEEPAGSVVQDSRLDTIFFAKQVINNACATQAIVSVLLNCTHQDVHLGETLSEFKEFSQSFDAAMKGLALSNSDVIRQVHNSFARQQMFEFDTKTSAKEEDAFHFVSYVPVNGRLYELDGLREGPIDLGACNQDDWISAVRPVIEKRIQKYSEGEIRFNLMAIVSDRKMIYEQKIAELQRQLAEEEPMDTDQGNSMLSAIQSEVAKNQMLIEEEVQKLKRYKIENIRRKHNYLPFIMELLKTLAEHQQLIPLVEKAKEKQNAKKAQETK
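Reagent: Ub-AMC substrate; assay system: Proteasome-associated human UCH37 deubiquitinase; controls: no-proteasome and no-compound wells; read-out: % inhibition of Ub-AMC cleavage fluorescence; timing: 30 min preincubation with enzyme, 25 min cleavage at room temperature; signal: AMC fluorescence from Ub-AMC cleavage, excitation 355 nm, emission 460 nm; buffer or medium: Tris-HCl pH 7.4 plus ovalbumin, ATP-MgCl2, DTT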
MEKK3 PB1 HTS – raises or lowers MEK5 binding to the human MEKK3 PB1 domain | Q99759 | bead-based flow cytometry, Alexa488-MEK5 binding to MEKK3; actives lie on both sides; 0 = blocked by unlabeled MEK5, 100 = vehicle | binding response (% of control), % at 10 µM | 1.4% of 290,000 active | AID 1529;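 active means binding response more than 3 SD above or below the average of its plate-row segment, actives on both sides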;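 further: Alexa488 bead fluorescence after subtracting the streptavidin-only scavenger bead signal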
Apaf1 inhib – blocks human Apaf-1 apoptosome activity | O14727 | reconstituted apoptosome caspase-3 activity, DEVD-Rh110 fluorescence | inhibition, % at 20 µM | 0.71% of 330,000 active; active means inhibition of at least 40% at 20 µM;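 further: plate controls were DMSO wells for no effect and DEVD-CHO caspase inhibitor wells for full effect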
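Material: reconstituted apoptosome with Apaf-1, cytochrome c, caspase-9, procaspase-3, dATP / Buffer or medium: pH 7.5 Hepes buffer with CHAPS, BSA, DTT / Also added: cytochrome c with DEVD-Rh110 / Schedule: compound with Apaf-1, dATP, procaspase-3 30 min, then 50 min reaction, room temperature / Technique: rhodamine 110 fluorescence at Ex 480/Em 540 nm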
MEKK2 mut-MEK5 – signal of MEK5 binding to mutant human MEKK2 PB1 domain; bead flow cytometry, Alexa488-MEK5 binding to MEKK2 mutant; 0.35% of 290,000 active; percent response, % at 10 µM; in the data active means percent response above about 24%, passing the limit was not always enough
MEKK2wt confirm – raises or lowers MEK5 binding to wildtype human MEKK2, retest; binding response (% of control), % at 10 µM; bead flow cytometry, Alexa488-MEK5 binding to MEKK2 WT; actives lie on both sides; shares compounds with MEKK3 PB1 HTS; 2.4% of 5,900 active; in the data active means binding response below about 16% or above about 210%; inactive means in between
MEKK2mut-MEK5 – signal of MEK5 binding to mutant human MEKK2, retest; shares compounds with MEKK3 PB1 HTS; bead flow cytometry, Alexa488-MEK5 binding to MEKK2 mutant; percent response, % at 10 µM; 2% of 5,900 active; AID 1893; in the data active means percent response mostly above about 71%, no sharp cut-off; inactive means mostly below about 38%;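 further: higher means compound restores mutant binding toward wildtype level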
MEKK3-MEK5 inh – confirmation of inhibitors of MEK5 binding to human MEKK3; bead flow cytometry, Alexa488-MEK5 binding to MEKK3; hits give low values; binding response (% of control), % at 10 µM; shares compounds with MEKK3 PB1 HTS; 1.8% of 5,900 active;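 active means binding response below 72% of control, or above a set upper limit, though filed actives all read lower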;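 further: 100% = DMSO only wells and 0% = binding blocked by excess unlabeled MEK5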
* = called active by the depositor; i = inactive; nt = no result given; + = active, no number; [ ] = dose if it differs, or a comment.

SMILES	MEKK2 WT-MEK5	UBC13 inh	UCH37 DUB inh	MEKK3 PB1 HTS	Apaf1 inhib	MEKK2 mut-MEK5	MEKK2wt confirm	MEKK2mut-MEK5	MEKK3-MEK5 inh
CN(C)CCNc1ncnc2c1sc1nc(N3CCOCC3)c3c(c12)CC(C)(C)SC3	141*	33	-19	105	8	14	141	20	107
Cc1ccc(S(=O)(=O)N2CCN(S(=O)(=O)N3CCCCC3)CC2)c(C)c1	-3.0*[inhibitor]	6	7	1.0*[inhibitor]	6	-20	98	0	100
COc1ccccc1CNC(=O)c1c(N)n(CCCN2CCOCC2)c2nc3ccccc3nc12	nt	nt	-236	nt	nt	nt	nt	nt	nt
O=C(COc1ccc(S(=O)(=O)NC2CCCCC2)cc1)N1CCN(c2cccc(Cl)c2)CC1	98	-1	3	101	34	4	nt	nt	nt
O=C1CC(c2c[nH]c3ccccc23)C(=O)N1 (stereo not given)	105	-5	3	106	1	4	nt	nt	nt
OCCNCc1ccc(-c2ccccc2)cc1	102	3	2	100	7	3	nt	nt	nt
Cc1ccc(C)c(N2CCN(C(=O)c3cc(S(=O)(=O)N4CCCC4)cn3C)CC2)c1	0.0*[inhibitor]	2	1	2.0*[inhibitor]	-6	-32	101	3	101
CCCC(=O)NCn1nnc(-c2ccc(Cl)cc2)n1	94	nt	4	221*	nt	+	102	1	103
O=C(O)CC(NS(=O)(=O)c1c(F)cc(F)cc1Br)c1ccccc1Cl (stereo not given)	114	1	4	115	-1	279*	101	-7	98
COc1cccc(NC(=O)c2ccncc2)c1	111	-5	0	104	6	10	nt	nt	nt
Cn1c(O)c(C2=c3ccccc3=NC2=O)[nH]c1=S	96	-132	nt	75*[inhibitor]	-7	-1	96	9	97
c1ccc(-c2nnc(-c3ccccn3)c(-c3ccccn3)n2)nc1	103	-4	5	103	-9	5	nt	nt	nt
Oc1ccc(N2CCN(C(c3cccs3)c3nnnn3CCc3ccccc3)CC2)cc1 (stereo not given)	98	-1	2	94	9	-1	nt	nt	nt
COc1ccccc1N1CCN(S(=O)(=O)c2ccc(Cl)s2)CC1	-4.0*[inhibitor]	5	4	0.0*[inhibitor]	-13	-39	25	-21	56*
Cc1c(CN(C)C)c2c(n1Cc1ccccc1)C(=O)c1ccc(Br)cc1-2	139*	-73	6	89	13	17	133	21	108
Nc1cc(S(=O)(=O)O)cc2ccc(S(=O)(=O)O)cc12	nt	nt	i	nt	nt	nt	nt	nt	nt
CCCc1nc(SCc2ccc(Cl)cc2Cl)n[nH]1	95	2	1	101	3	0	nt	nt	nt
COc1c(/C=N/NC(=O)c2ccccc2O)c(CCN(C)C(C)=O)cc2c1OCO2	100	7	nt	134*	-12	-1	105	7	98
COc1cc(C(CCN2CCOCC2)c2c(OC)cc(OC)c3c2OC(=O)CC3c2ccc(N(C)C)cc2)cc(OC)c1OC (stereo not given)	102	13	5	99	20	4	nt	nt	nt
COc1ccc(-c2cn[nH]c2-c2ccc(OCc3ccc(F)cc3)cc2O)cc1OC	100	6	8	102	-2	-9	nt	nt	nt
COc1ccc(-c2cc(C(=O)NCCN3CCOCC3)c3cc(C(C)C)ccc3n2)cc1	102	22	i	101	-1	4	nt	nt	nt
CCOc1cc(S(=O)(=O)n2cnc(C)c2)ccc1Cl	123	6	1	148*	12	2	93	-2	101
O=C(CCCCCN1C(=O)c2ccccc2C1=O)Nc1ccc(F)cc1	110	36	1	131*	3	1	96	-2	98
CC(=O)Nc1ccc(C(=O)NNC(=O)c2cccs2)cc1	85	5	1	85	-6	-3	nt	nt	nt
Cc1cccc(Cn2cc(/C=C/[N+](=O)[O-])c3ccccc32)c1	57*[inhibitor]	3	0	86	-2	-11	90	-7	100
SMILES	MEKK2 WT-MEK5	UBC13 inh	UCH37 DUB inh	MEKK3 PB1 HTS	Apaf1 inhib	MEKK2 mut-MEK5	MEKK2wt confirm	MEKK2mut-MEK5	MEKK3-MEK5 inh
CCN(CC)S(=O)(=O)c1cc(C(=O)Nc2cc(Cl)ccc2N2CCN(C)CC2)ccc1Cl	161*	11	1	109	21	24	150	33	108
O=S(=O)(c1ccc(Cl)cc1)N1CCc2ccccc21	66	-1	5	102	6	46*	104	3	103
CCCC[C@@H](CNC)NC[C@H](Cc1ccc(O)cc1)NCCc1ccc(OCC)cc1	153*	33	-1	103	4	5	142	26	102
CCN1CCCC1CNC(=O)c1ccc2c(c1)N(Cc1ccccc1F)C(=O)c1ccccc1S2(=O)=O (stereo not given)	118	6	0	99	7	4	nt	nt	nt
NC(=O)c1cc(NC(=O)COC(=O)CCCN2C(=O)c3cccc4cccc(c34)C2=O)cc(C(N)=O)c1	nt	1	-15	nt	-1	nt	nt	nt	nt
CCN(CC)c1ccc(/C=N/NC(=O)CN2CCCc3ccccc32)cc1	101	2	nt	139*	24	-1	96	-6	100
CCn1cc(CN2CCCC(C(=O)Nc3cccc(-c4cc5ccccc5[nH]4)c3)C2)c(C)n1 (stereo not given)	154*	19	-7	107	34	21	176	39	104
